From ChEMBL document CHEMBL1142449 (Bioorg Med Chem, 2008)

Tests used:
Format in all cases: cell-based
[1] = molecular target: T1, Neurotensin receptor type 1 (Homo sapiens, UniProt P30989); experiment: Displacement of [3H]NT(8-13) from wild type human NTR1 expressed in HEK293 cells
[2] = molecular target: T1, Neurotensin receptor type 1; experiment: Displacement of [3H]SR48692 from wild type human NTR1 expressed in HEK293 cells
Outline: (§1)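 Membranes from HEK-293 cells transiently transfected (CaHPO4 method) with wild-type or EL1-mutant hNTR1 cDNA and harvested 48 h post-transfection. Homologous competition binding with 0.8 nM [3H]SR 48692 (81 Ci/mmol), adapted to 96-well format. Curves normalized per receptor, 4–6 experiments in triplicate. Kd and Bmax given with 95% confidence intervals.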

[3] = system: Neurotensin receptor type 1 (Homo sapiens), P30989 [F127A]; experiment: (§2) Displacement of [3H]SR48692 from human NTR1 extracellular loop 1 F127A mutant expressed in HEK293 cells; outline: as §1
[4] = molecular target: Neurotensin receptor type 1 (Homo sapiens, UniProt P30989, F127A); experiment: as §2; outline: as §1
[5] = system: Neurotensin receptor type 1 (Homo sapiens), P30989 [H131A]; experiment: (§3) Displacement of [3H]SR48692 from human NTR1 extracellular loop 1 H131A mutant expressed in HEK293 cells; outline: as §1
[6] = molecular target: Neurotensin receptor type 1 (Homo sapiens, UniProt P30989, H131A); experiment: as §3; outline: as §1
[7] = system: Neurotensin receptor type 1 (Homo sapiens), P30989 [P133A]; experiment: (§4) Displacement of [3H]SR48692 from human NTR1 extracellular loop 1 P133A mutant expressed in HEK293 cells; outline: as §1
[8] = molecular target: Neurotensin receptor type 1 (Homo sapiens, UniProt P30989, P133A); experiment: as §4; outline: as §1
[9] = system: Neurotensin receptor type 1 (Homo sapiens), P30989 [W134A]; experiment: (§5) Displacement of [3H]SR48692 from human NTR1 extracellular loop 1 W134A mutant expressed in HEK293 cells; outline: as §1
[10] = molecular target: Neurotensin receptor type 1 (Homo sapiens, UniProt P30989, W134A); experiment: as §5; outline: as §1
[11] = system: Neurotensin receptor type 1 (Homo sapiens), P30989 [F136A]; experiment: (§6) Displacement of [3H]SR48692 from human NTR1 extracellular loop 1 F136A mutant expressed in HEK293 cells; outline: as §1
[12] = molecular target: Neurotensin receptor type 1 (Homo sapiens, UniProt P30989, F136A); experiment: as §6; outline: as §1
[13] = system: Neurotensin receptor type 1 (Homo sapiens), P30989 [W129A]; experiment: (§7) Displacement of [3H]SR48692 from human NTR1 extracellular loop 1 W129A mutant expressed in HEK293 cells; outline: as §1
[14] = molecular target: Neurotensin receptor type 1 (Homo sapiens, UniProt P30989, W129A); experiment: as §7; outline: as §1
Chain of Neurotensin receptor type 1 (Homo sapiens, UniProt P30989, W129A) (P30989 whole entry W129A): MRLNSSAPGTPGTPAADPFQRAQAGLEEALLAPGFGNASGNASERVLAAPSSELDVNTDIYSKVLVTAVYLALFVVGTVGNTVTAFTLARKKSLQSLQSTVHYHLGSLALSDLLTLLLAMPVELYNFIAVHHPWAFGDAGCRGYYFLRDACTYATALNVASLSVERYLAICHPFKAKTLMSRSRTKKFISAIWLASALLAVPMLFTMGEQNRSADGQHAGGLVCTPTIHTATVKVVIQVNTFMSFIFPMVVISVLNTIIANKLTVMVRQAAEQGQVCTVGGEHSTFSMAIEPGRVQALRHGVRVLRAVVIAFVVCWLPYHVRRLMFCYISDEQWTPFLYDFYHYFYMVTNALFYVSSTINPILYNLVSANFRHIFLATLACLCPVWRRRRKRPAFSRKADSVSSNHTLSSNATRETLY

T1 sequence (P30989 whole entry): as the sequence (P30989 whole entry W129A) above, with A129W counted along it
Chain of Neurotensin receptor type 1 (Homo sapiens, UniProt P30989, P133A) (P30989 whole entry P133A): as the sequence (P30989 whole entry W129A) above, with A129W, P133A counted along it
Chain of Neurotensin receptor type 1 (Homo sapiens), P30989 [P133A] (P30989 whole entry P133A): as the sequence (P30989 whole entry W129A) above, with A129W, P133A counted along it
Chain of Neurotensin receptor type 1 (Homo sapiens, UniProt P30989, H131A) (P30989 whole entry H131A): as the sequence (P30989 whole entry W129A) above, with A129W, H131A counted along it
Chain of Neurotensin receptor type 1 (Homo sapiens), P30989 [H131A] (P30989 whole entry H131A): as the sequence (P30989 whole entry W129A) above, with A129W, H131A counted along it
Chain of Neurotensin receptor type 1 (Homo sapiens), P30989 [W129A] (P30989 whole entry W129A): as the sequence (P30989 whole entry W129A) above
Chain of Neurotensin receptor type 1 (Homo sapiens, UniProt P30989, F127A) (P30989 whole entry F127A): as the sequence (P30989 whole entry W129A) above, with F127A, A129W counted along it
Chain of Neurotensin receptor type 1 (Homo sapiens), P30989 [F127A] (P30989 whole entry F127A): as the sequence (P30989 whole entry W129A) above, with F127A, A129W counted along it
Chain of Neurotensin receptor type 1 (Homo sapiens), P30989 [F136A] (P30989 whole entry F136A): as the sequence (P30989 whole entry W129A) above, with A129W, F136A counted along it
Chain of Neurotensin receptor type 1 (Homo sapiens, UniProt P30989, F136A) (P30989 whole entry F136A): as the sequence (P30989 whole entry W129A) above, with A129W, F136A counted along it
Chain of Neurotensin receptor type 1 (Homo sapiens), P30989 [W134A] (P30989 whole entry W134A): as the sequence (P30989 whole entry W129A) above, with A129W, W134A counted along it
Chain of Neurotensin receptor type 1 (Homo sapiens, UniProt P30989, W134A) (P30989 whole entry W134A): as the sequence (P30989 whole entry W129A) above, with A129W, W134A counted along it

| Ki [1] | Bmax [2] | Kd [2] | Bmax [3] | Kd [4] | Bmax [5] | Kd [6] | Bmax [7] | Kd [8] | Bmax [9] | Kd [10] | Bmax [11] | Kd [12] | Bmax [13] | Kd [14] | Compound |
| --- | --- | --- | --- | --- | --- | --- | --- | --- | --- | --- | --- | --- | --- | --- | --- |
| 2.4 nM | – | – | – | – | – | – | – | – | – | – | – | – | – | – | CC[C@H](C)[C@H](NC(=O)[C@H](Cc1ccc(O)cc1)NC(=O)[C@@H]1CCCN1C(=O)[C@H](CCCNC(=N)N)NC(=O)[C@@H](N)CCCNC(=N)N)C(=O)NC1(C(=O)O)C2CC3CC(C2)CC1C3 (stereo not given in full) |
| – | 15 pmol/mg | 8.9 nM | 18 pmol/mg | 19 nM | 16 pmol/mg | 8.4 nM | 9.3 pmol/mg | 9.2 nM | 10 pmol/mg | 23 nM | 10 pmol/mg | 33 nM | 9.4 pmol/mg | 27 nM | COc1cccc(OC)c1-c1cc(C(=O)NC2(C(=O)O)C3CC4CC(C3)CC2C4)nn1-c1ccnc2cc(Cl)ccc12 (stereo not given) [REMINERTANT] |
